Data on 35 compounds can be found in ChEMBL document CHEMBL3997768, “The synthesis and antistaphylococcal activity of dehydroabietic acid derivatives: modifications at C12 and C7” (2017).

Molecules are shown by their SMILES. Values after ≈ are worked out from the molar mass of the structure shown. Active and inactive are the calls of the source. The rule behind the calls is not given here.

The subject of one experiment is Staphylococcus aureus. Nature of the experiment: Antibacterial activity against Staphylococcus aureus Newman after 18 hrs by two fold serial dilution method. It counts as functional. The method in brief:
(§1)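 Strains were grown overnight at 37 °C in TSB without antibiotic, diluted 1000-fold, and grown 2–3 h to A600 0.6. They were then diluted 1:400 in fresh TSB. Compounds in DMSO were two-fold serially diluted to a final 0.39–50 and mixed with an equal volume of bacteria. A600 was read after 18 h. MIC is the lowest concentration inhibiting growth. Triplicate; vancomycin and tetracycline were positive controls.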

The subject of a further experiment is Escherichia coli. The experiment in a line: Antibacterial activity against Escherichia coli AB1157 at 50 ug/ml after 18 hrs by two fold serial dilution method. It counts as functional. The method in brief: as §1

The compound `CC(C)c1cc2c(cc1Br)[C@@]1(C)CCC[C@@](C)(C(=O)O)[C@@H]1C/C2=N\OCCCNC(=O)c1cc2ccccc2[nH]1` showed an MIC in the experiment with Staphylococcus aureus greater than 41.1 µM. In addition, the outcome in the experiment on Escherichia coli was inactive.

In the experiment on Staphylococcus aureus, `CC(C)c1cc2c(cc1Br)[C@@]1(C)CCC[C@@](C)(C(=O)O)[C@@H]1C/C2=N\OCCCNC(=O)c1cccs1` registered an MIC greater than 86.9 µM. Also, the result in the experiment with Escherichia coli was inactive.

For `CC(C)c1cc2c(cc1Br)[C@@]1(C)CCC[C@@](C)(C(=O)O)[C@@H]1C/C2=N\OCCNC(=O)c1cccs1`, the MIC against Staphylococcus aureus was greater than 89 µM. In addition, the result in the experiment with Escherichia coli was inactive.

Consider `CC(C)c1cc2c(cc1Br)[C@@]1(C)CCC[C@@](C)(C(=O)O)[C@@H]1C/C2=N\OCCCN`, for which the minimum inhibitory concentration (MIC) with Staphylococcus aureus was greater than 107 µM. Besides, the result in the experiment with Escherichia coli was inactive.

Compound `CC(C)c1cc2c(cc1Br)[C@@]1(C)CCC[C@@](C)(C(=O)O)[C@@H]1C/C2=N\OCCCNC(=O)C(C)(C)C` came in with a minimal inhibitory concentration (MIC) in the experiment on Staphylococcus aureus of 72.8 to 91 µM (≈ 40 to 50 µg/mL). Further, the result in the experiment with Escherichia coli was inactive.

Turning to `CCCCCC(=O)NCCO/N=C1\C[C@H]2[C@](C)(C(=O)O)CCC[C@]2(C)c2cc(Br)c(C(C)C)cc21`, the minimal inhibitory concentration (MIC) with Staphylococcus aureus was 13.6 to 18.2 µM (≈ 7.5 to 10 µg/mL). The outcome in the experiment with Escherichia coli was inactive.

Turning to `CCc1ccc(C(=O)NCCO/N=C2\C[C@H]3[C@](C)(C(=O)O)CCC[C@]3(C)c3cc(Br)c(C(C)C)cc32)cc1`, the MIC in the experiment on Staphylococcus aureus lay within 4.28 to 6.42 µM (≈ 2.5 to 3.75 µg/mL). Also, the outcome in the experiment with Escherichia coli was inactive.

`CC(C)c1cc2c(cc1Br)[C@@]1(C)CCC[C@@](C)(C(=O)O)[C@@H]1C/C2=N\OCCN` showed a minimum inhibitory concentration (MIC) with Staphylococcus aureus greater than 111 µM. In the experiment with Escherichia coli, the result was inactive.

In the experiment on Staphylococcus aureus, `CC(C)c1cc2c(cc1Br)[C@@]1(C)CCC[C@@](C)(C(=O)O)[C@@H]1C/C2=N\OCCCNC(=O)Cc1ccccc1` gave an MIC of 17.1 µM (≈ 10 µg/mL). Also, the outcome with Escherichia coli was inactive.

`CC(C)c1cc2c(cc1Br)[C@@]1(C)CCC[C@@](C)(C(=O)O)[C@@H]1C/C2=N\OCCNC(=O)c1ccccc1C(F)(F)F` returned a minimal inhibitory concentration (MIC) in the experiment on Staphylococcus aureus of 10 to 20.1 µM (≈ 6.25 to 12.5 µg/mL). In the experiment on Escherichia coli, the result was inactive.

Turning to `CC(C)c1cc2c(cc1Br)[C@@]1(C)CCC[C@@](C)(C(=O)O)[C@@H]1C/C2=N\OCCNC(=O)c1ccco1`, in the experiment on Staphylococcus aureus, the MIC lay within 36.7 to 45.8 µM (≈ 20 to 25 µg/mL). For the same compound, the result in the experiment on Escherichia coli was inactive.

In the experiment with Staphylococcus aureus, `CC(C)c1cc2c(cc1Br)[C@@]1(C)CCC[C@@](C)(C(=O)O)[C@@H]1C/C2=N\OCCNC(=O)c1ccc[nH]1` registered a minimal inhibitory concentration (MIC) of 5.75 to 9.18 µM (≈ 3.13 to 5 µg/mL). The result with Escherichia coli was inactive.

Compound `CC(C)c1cc2c(cc1Br)[C@@]1(C)CCC[C@@](C)(C(=O)O)[C@@H]1C/C2=N\OCCNC(=O)c1ccc(C(F)(F)F)cc1` came in with a minimal inhibitory concentration (MIC) in the experiment on Staphylococcus aureus of 5.02 to 8.02 µM (≈ 3.13 to 5 µg/mL). For the same compound, in the experiment with Escherichia coli, the result was inactive.

Compound `CC(C)c1cc2c(cc1Br)[C@@]1(C)CCC[C@@](C)(C(=O)O)[C@@H]1C/C2=N\OCCNC(=O)Cc1ccc(C(F)(F)F)cc1` gave an MIC with Staphylococcus aureus of 5.88 to 7.84 µM (≈ 3.75 to 5 µg/mL). Further, the outcome in the experiment with Escherichia coli was inactive.

`CC(C)C(=O)NCCO/N=C1\C[C@H]2[C@](C)(C(=O)O)CCC[C@]2(C)c2cc(Br)c(C(C)C)cc21`: the minimum inhibitory concentration (MIC) against Staphylococcus aureus lay in the range of 76.7 to 95.9 µM (≈ 40 to 50 µg/mL). Moreover, the result with Escherichia coli was inactive.

`CC(C)c1cc2c(cc1Br)[C@@]1(C)CCC[C@@](C)(C(=O)O)[C@@H]1C/C2=N\OCCNC(=O)c1cc(Br)cs1` displayed an MIC in the experiment on Staphylococcus aureus of 5.86 to 7.81 µM (≈ 3.75 to 5 µg/mL). Also, the outcome in the experiment on Escherichia coli was inactive.

With `CC(C)c1ccc2c(c1)CC[C@H]1[C@](C)(C(=O)O)CCC[C@]21C` [DEHYDROABIETIC ACID], the MIC with Staphylococcus aureus lay in the range of 41.6 to 66.6 µM (≈ 12.5 to 20 µg/mL). The outcome in the experiment on Escherichia coli was inactive.

The compound `CC(C)c1cc2c(cc1Br)[C@@]1(C)CCC[C@@](C)(C(=O)O)[C@@H]1C/C2=N\OCCCNC(=O)c1ccsc1` gave an MIC with Staphylococcus aureus of 17.4 µM (≈ 10 µg/mL). Further, in the experiment on Escherichia coli, the result was inactive.

`Cc1ccc(C(=O)NCCCO/N=C2\C[C@H]3[C@](C)(C(=O)O)CCC[C@]3(C)c3cc(Br)c(C(C)C)cc32)s1` yielded a minimal inhibitory concentration (MIC) with Staphylococcus aureus of 6.36 to 8.48 µM (≈ 3.75 to 5 µg/mL). Also, in the experiment on Escherichia coli, the result was inactive.

Turning to `CC(C)c1cc2c(cc1Br)[C@@]1(C)CCC[C@@](C)(C(=O)O)[C@@H]1C/C2=N\OCCNC(=O)c1ccccn1`, the MIC in the experiment with Staphylococcus aureus is 26.9 to 35.9 µM (≈ 15 to 20 µg/mL). In the experiment with Escherichia coli, the result was inactive.

`CC(C)c1cc2c(cc1Br)[C@@]1(C)CCC[C@@](C)(C(=O)O)[C@@H]1C/C2=N\OCCCNC(=O)Cc1ccccc1C(F)(F)F` registered a minimal inhibitory concentration (MIC) against Staphylococcus aureus of 7.67 µM (≈ 5 µg/mL). Moreover, the result in the experiment with Escherichia coli was inactive.

In the case of `CC(C)c1cc2c(cc1Br)[C@@]1(C)CCC[C@@](C)(C(=O)O)[C@@H]1C/C2=N\OCCCNC(=O)c1ccccn1`, the MIC in the experiment with Staphylococcus aureus amounted to 21.9 µM (≈ 12.5 µg/mL). The outcome in the experiment with Escherichia coli was inactive.

As for `CC(C)c1cc2c(cc1Br)[C@@]1(C)CCC[C@@](C)(C(=O)O)[C@@H]1C/C2=N\OCCNC(=O)Cc1cccc(C(F)(F)F)c1`, the MIC in the experiment with Staphylococcus aureus was in the range of 5.88 to 7.84 µM (≈ 3.75 to 5 µg/mL). Also, the result with Escherichia coli was inactive.

In the experiment with Staphylococcus aureus, `CC(C)c1cc2c(cc1Br)[C@@]1(C)CCC[C@@](C)(C(=O)O)[C@@H]1C/C2=N\OCCCNC(=O)c1ccccc1F` had an MIC of 8.51 to 10.6 µM (≈ 5 to 6.25 µg/mL). The outcome in the experiment with Escherichia coli was inactive.

In turn, `CC(C)c1cc2c(cc1Br)[C@@]1(C)CCC[C@@](C)(C(=O)O)[C@@H]1C/C2=N\OCCNC(=O)Cc1ccccc1` yielded a minimal inhibitory concentration (MIC) against Staphylococcus aureus of 17.6 µM (≈ 10 µg/mL). Further, the result in the experiment on Escherichia coli was inactive.

The compound `CC(C)c1cc2c(cc1Br)[C@@]1(C)CCC[C@@](C)(C(=O)O)[C@@H]1C/C2=N\OCCCNC(=O)c1ccccc1` came in with a minimal inhibitory concentration (MIC) against Staphylococcus aureus of 8.78 µM (≈ 5 µg/mL). The outcome with Escherichia coli was inactive.

In the experiment on Staphylococcus aureus, `CC(C)c1cc2c(cc1Br)[C@@]1(C)CCC[C@@](C)(C(=O)O)[C@@H]1C/C2=N\OCCCNC(=O)c1ccccc1C(F)(F)F` yielded an MIC of 7.84 to 9.8 µM (≈ 5 to 6.25 µg/mL). Besides, the outcome in the experiment with Escherichia coli was inactive.

In the experiment with Staphylococcus aureus, `CC(C)c1cc2c(cc1Br)[C@@]1(C)CCC[C@@](C)(C(=O)O)[C@@H]1C/C2=N\OCCNC(=O)c1ccccc1F` came in with an MIC of 13.1 to 17.4 µM (≈ 7.5 to 10 µg/mL). Further, the result in the experiment on Escherichia coli was inactive.

In turn, `CC(C)c1cc2c(cc1Br)[C@@]1(C)CCC[C@@](C)(C(=O)O)[C@@H]1C/C2=N\OCCCNC(=O)c1c(F)c(F)c(F)c(F)c1F` gave an MIC against Staphylococcus aureus of 5.69 to 7.58 µM (≈ 3.75 to 5 µg/mL). In addition, the outcome in the experiment with Escherichia coli was inactive.

Compound `CC(C)c1cc2c(cc1Br)[C@@]1(C)CCC[C@@](C)(C(=O)O)[C@@H]1C/C2=N\OCCNC(=O)Cc1ccccc1C(F)(F)F` yielded an MIC against Staphylococcus aureus of 7.84 µM (≈ 5 µg/mL). For the same compound, in the experiment with Escherichia coli, the outcome was inactive.

Take `Cc1ccc(C(=O)NCCO/N=C2\C[C@H]3[C@](C)(C(=O)O)CCC[C@]3(C)c3cc(Br)c(C(C)C)cc32)s1`: the MIC against Staphylococcus aureus lay within 13 to 17.4 µM (≈ 7.5 to 10 µg/mL). For the same compound, in the experiment on Escherichia coli, the outcome was inactive.

In turn, `COc1ccc(C(=O)NCCO/N=C2\C[C@H]3[C@](C)(C(=O)O)CCC[C@]3(C)c3cc(Br)c(C(C)C)cc32)cc1` registered an MIC in the experiment with Staphylococcus aureus of 25.6 to 34.2 µM (≈ 15 to 20 µg/mL). For the same compound, in the experiment with Escherichia coli, the result was inactive.

In the experiment with Staphylococcus aureus, `COc1ccc(C(=O)NCCCO/N=C2\C[C@H]3[C@](C)(C(=O)O)CCC[C@]3(C)c3cc(Br)c(C(C)C)cc32)cc1` came in with an MIC of 12.5 to 16.7 µM (≈ 7.5 to 10 µg/mL). Moreover, the result in the experiment with Escherichia coli was inactive.

Turning to `CC(=O)NCCO/N=C1\C[C@H]2[C@](C)(C(=O)O)CCC[C@]2(C)c2cc(Br)c(C(C)C)cc21`, the minimum inhibitory concentration (MIC) against Staphylococcus aureus is greater than 101 µM. In the experiment on Escherichia coli, the outcome was inactive.

In the experiment with Staphylococcus aureus, `CC(C)c1cc2c(cc1Br)[C@@]1(C)CCC[C@@](C)(C(=O)O)[C@@H]1C/C2=N\OCCCNC(=O)C1CC1` displayed an MIC of 56.2 to 75 µM (≈ 30 to 40 µg/mL). In the experiment with Escherichia coli, the result was inactive.
